Data: ChEMBL document CHEMBL1165943, “Design and synthesis of new anticancer pyrimidines with multiple-kinase inhibitory effect” (Bioorg Med Chem, 2010)

Assays:
Assay type in all cases: functional
UO-31 = assay: Cytotoxicity against human UO31 cells assessed as cell growth at 10 uM; settings: Homo sapiens, UO-31; read-out: Activity
In short: (§1)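 Single-dose screen at 10 μM across the 60-cell-line panel. Cells grown in RPMI 1640 with 5% FBS and 2 mM L-glutamine, seeded at 5,000–40,000 cells/well according to doubling time, and treated 24 h later. Exposure lasted 48 h at 37 °C, 5% CO₂. Adherent cells were fixed with cold TCA, suspension cells were fixed settled, and both were stained with SRB and read at 515 nm. Growth % was recorded, with inhibition % = 100 − growth %.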

SF-268 = assay: Cytotoxicity against human SF268 cells assessed as cell growth at 10 uM; settings: Homo sapiens, SF-268; read-out: Activity; in short: as §1
ACHN = assay: Cytotoxicity against human ACHN cells assessed as cell growth at 10 uM; settings: Homo sapiens, ACHN; read-out: Activity
In short: (§2)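 Single-concentration screen at 10 μM across the 60-cell-line panel (nine tissue types); growth percentage recorded per cell line, with inhibition taken as 100 minus growth percentage.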

T47D = assay: Cytotoxicity against human T47D cells assessed as cell growth at 10 uM; settings: Homo sapiens, T47D; read-out: Activity; in short: as §1
DU-145 = assay: Cytotoxicity against human DU145 cells assessed as cell growth at 10 uM; settings: Homo sapiens, DU-145; read-out: Activity; in short: as §2
HT-29 = assay: Cytotoxicity against human HT-29 cells assessed as cell growth at 10 uM; settings: Homo sapiens, HT-29; read-out: Activity; in short: as §2
EKVX = assay: Cytotoxicity against human EKVX cells assessed as cell growth at 10 uM; settings: Homo sapiens, EKVX; read-out: Activity; in short: as §2
IGROV-1 = assay: Cytotoxicity against human IGROV1 cells assessed as cell growth at 10 uM; settings: Homo sapiens, IGROV-1; read-out: Activity; in short: as §1
NCI-H226 = assay: Cytotoxicity against human NCI-H226 cells assessed as cell growth at 10 uM; settings: Homo sapiens, NCI-H226; read-out: Activity; in short: as §1
OVCAR-3 = assay: Cytotoxicity against human OVCAR-3 cells assessed as cell growth at 10 uM; settings: Homo sapiens, OVCAR-3; read-out: Activity; in short: as §1
OVCAR-5 = assay: Cytotoxicity against human OVCAR5 cells assessed as cell growth at 10 uM; settings: Homo sapiens, OVCAR-5; read-out: Activity; in short: as §1
NCI-H23 = assay: Cytotoxicity against human NCI-H23 cells assessed as cell growth at 10 uM; settings: Homo sapiens, NCI-H23; read-out: Activity; in short: as §1
HCT-116 = assay: Cytotoxicity against human HCT116 cells assessed as cell growth at 10 uM; settings: Homo sapiens, HCT-116; read-out: Activity; in short: as §2
K562 = assay: Cytotoxicity against human K562 cells assessed as cell growth at 10 uM; settings: Homo sapiens, K562; read-out: Activity; in short: as §1
MDA-MB-468 = assay: Cytotoxicity against human MDA-MB-468 cells assessed as cell growth at 10 uM; settings: Homo sapiens, MDA-MB-468; read-out: Activity; in short: as §1
SK-MEL-2 = assay: Cytotoxicity against human SK-MEL-2 cells assessed as cell growth at 10 uM; settings: Homo sapiens, SK-MEL-2; read-out: Activity; in short: as §1
HL-60(TB) = assay: Cytotoxicity against human HL-60(TB) cells assessed as cell growth at 10 uM; settings: Homo sapiens, HL-60; read-out: Activity
In short: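 Single-concentration 10 µM screen of HL-60(TB) within the 60-line panel, grown in RPMI 1640 with 5% FBS. The drug from DMSO stock is incubated 48 h at 37 °C, settled cells are TCA-fixed and SRB-stained, and absorbance is read at 515 nm. Percent growth is reported, and inhibition % is taken as 100 minus growth %.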

COLO 205 = assay: Cytotoxicity against human COLO205 cells assessed as cell growth at 10 uM; settings: Homo sapiens, COLO 205; read-out: Activity; in short: as §2
UACC-62 = assay: Cytotoxicity against human UACC62 cells assessed as cell growth at 10 uM; settings: Homo sapiens, UACC-62; read-out: Activity; in short: as §1
HCT-15 = assay: Cytotoxicity against human HCT15 cells assessed as cell growth at 10 uM; settings: Homo sapiens, HCT-15; read-out: Activity; in short: as §2
U-251 = assay: Cytotoxicity against human U251 cells assessed as cell growth at 10 uM; settings: Homo sapiens, U-251; read-out: Activity; in short: as §1
UACC-257 = assay: Cytotoxicity against human UACC257 cells assessed as cell growth at 10 uM; settings: Homo sapiens, UACC-257; read-out: Activity; in short: as §1
HOP-62 = assay: Cytotoxicity against human HOP62 cells assessed as cell growth at 10 uM; settings: Homo sapiens, HOP-62; read-out: Activity; in short: as §2
[1] = Growth inhibition of human NCI60 cells at 10 uM after 48 hrs by sulforhodamine B assay relative to control; settings: Homo sapiens, NCI60, 48 h; read-out: GI
In short: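 Single 10 µM dose across the 60-line panel for 48 h, with the same culture, TCA fixation and SRB 515 nm read-out. Inhibition % = 100 − growth %, given as the mean over the 60 cell lines.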

LOX IMVI = assay: Cytotoxicity against human LOXIMVI cells assessed as cell growth at 10 uM; settings: Homo sapiens, LOX IMVI; read-out: Activity; in short: as §1
SK-OV-3 = assay: Cytotoxicity against human SKOV3 cells assessed as cell growth at 10 uM; settings: Homo sapiens, SK-OV-3; read-out: Activity; in short: as §1
KM12 = assay: Cytotoxicity against human KM12 cells assessed as cell growth at 10 uM; settings: Homo sapiens, KM12; read-out: Activity; in short: as §1
PC-3 = assay: Cytotoxicity against human PC3 cells assessed as cell growth at 10 uM; settings: Homo sapiens, PC-3; read-out: Activity; in short: as §1
MDA-MB-231 = assay: Cytotoxicity against human MDA-MB-231 cells assessed as cell growth at 10 uM; settings: Homo sapiens, MDA-MB-231; read-out: Activity; in short: as §1
OVCAR-4 = assay: Cytotoxicity against human OVCAR4 cells assessed as cell growth at 10 uM; settings: Homo sapiens, OVCAR-4; read-out: Activity; in short: as §1
M14 = assay: Cytotoxicity against human M14 cells assessed as cell growth at 10 uM; settings: Homo sapiens, M14; read-out: Activity; in short: as §1
NCI-H322M = assay: Cytotoxicity against human NCI-H322M cells assessed as cell growth at 10 uM; settings: Homo sapiens, NCI-H322M; read-out: Activity; in short: as §1
OVCAR-8 = assay: Cytotoxicity against human OVCAR8 cells assessed as cell growth at 10 uM; settings: Homo sapiens, OVCAR-8; read-out: Activity; in short: as §1
SW-620 = assay: Cytotoxicity against human SW620 cells assessed as cell growth at 10 uM; settings: Homo sapiens, SW-620; read-out: Activity; in short: as §1
SK-MEL-28 = assay: Cytotoxicity against human SK-MEL-28 cells assessed as cell growth at 10 uM; settings: Homo sapiens, SK-MEL-28; read-out: Activity; in short: as §1
SF-295 = assay: Cytotoxicity against human SF295 cells assessed as cell growth at 10 uM; settings: Homo sapiens, SF-295; read-out: Activity; in short: as §1

| SMILES | growth at 10 µM (UO-31) | growth at 10 µM (SF-268) | growth at 10 µM (ACHN) | growth at 10 µM (T47D) | growth at 10 µM (DU-145) | growth at 10 µM (HT-29) | growth at 10 µM (EKVX) | growth at 10 µM (IGROV-1) | growth at 10 µM (NCI-H226) | growth at 10 µM (OVCAR-3) | growth at 10 µM (OVCAR-5) | growth at 10 µM (NCI-H23) | growth at 10 µM (HCT-116) | growth at 10 µM (K562) | growth at 10 µM (MDA-MB-468) | growth at 10 µM (SK-MEL-2) | growth at 10 µM (HL-60(TB)) | growth at 10 µM (COLO 205) | growth at 10 µM (UACC-62) | growth at 10 µM (HCT-15) | other results |
| --- | --- | --- | --- | --- | --- | --- | --- | --- | --- | --- | --- | --- | --- | --- | --- | --- | --- | --- | --- | --- | --- |
| c1ccc(-c2ccc(-c3ccnc(Nc4ccc(N(c5ccccc5)c5ccccc5)cc4)n3)cn2)cc1 | 72.4% | 90% | 96.5% | 111% | 115% | 89.5% | 103% | 67.2% | 115% | 125% | 106% | 145% | 40.6% | 94.9% | 105% | 102% | 91.8% | 116% | 96.9% | 102% | growth at 10 µM (U-251): 87.2%; growth at 10 µM (UACC-257): 106%; growth at 10 µM (HOP-62): 122%; inhibition of growth at 10 µM [1]: 0.97%; growth at 10 µM (LOX IMVI): 131%; growth at 10 µM (SK-OV-3): 119%; growth at 10 µM (KM12): 97%; growth at 10 µM (PC-3): 87.1%; growth at 10 µM (MDA-MB-231): 123%; growth at 10 µM (OVCAR-4): 93.4%; growth at 10 µM (M14): 90.2%; growth at 10 µM (NCI-H322M): 88.5%; growth at 10 µM (OVCAR-8): 79.5%; growth at 10 µM (SW-620): 78.3%; growth at 10 µM (SK-MEL-28): 118%; growth at 10 µM (SF-295): 124% |
| FC(F)(F)c1cc(Nc2nccc(-c3ccc(Nc4ccccc4)nc3)n2)cc(C(F)(F)F)c1 | 79.5% | 107% | 91.3% | 84.5% | 111% | 99.8% | 108% | 102% | 98% | 119% | 97.3% | 98.2% | 108% | 92.9% | 89.6% | 92.1% | 105% | 104% | 99.1% | 97.4% | growth at 10 µM (U-251): 104%; growth at 10 µM (UACC-257): 99.5%; growth at 10 µM (HOP-62): 94%; inhibition of growth at 10 µM [1]: 0.2%; growth at 10 µM (LOX IMVI): 103%; growth at 10 µM (SK-OV-3): 89.9%; growth at 10 µM (KM12): 112%; growth at 10 µM (PC-3): 95.2%; growth at 10 µM (MDA-MB-231): 97.5%; growth at 10 µM (OVCAR-4): 105%; growth at 10 µM (M14): 111%; growth at 10 µM (NCI-H322M): 96.6%; growth at 10 µM (OVCAR-8): 97.2%; growth at 10 µM (SW-620): 101%; growth at 10 µM (SK-MEL-28): 110%; growth at 10 µM (SF-295): 112% |
